In the library only some 3.7% were active in any assay of this set; here they are far more common.
FGF22 binding: binders of human FGF22 protein, primary screen, FGF22 synaptogenesis inhibitor project, biophysical, thermal shift, single point | Fibroblast growth factor 22 (Homo sapiens), Q9HCT0 | recombinant FGF22 thermal shift, SYPRO orange fluorescence; percent of sucrose octasulfate shift, DMSO zero | activity (Tm shift, normalised), % at 9.99 µM | 340,000 compounds, 1.5% hits | AID 651658, 2012;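 active means mean Tm shift, scaled 0 neutral to 100 positive control, at about 1.3% or above, every replicate too, limit read from the data; inconclusive means no clear call, values can overlap the other calls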
CFTR F508del cor: F508del CFTR correction, initial screen, CFBE line, single point; CFBE cells, YFP halide quenching; stimulated with forskolin plus potentiator P3; % fluorescence drop versus neutral controls; activity (quench increase), % at 7.58 µM; 350,000 compounds, 0.36% hits;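 active means mean added fluorescence quench of at least 8% versus neutral control, with both replicates also reaching 8%; inconclusive means only one of the mean or replicate conditions met; inactive means mean below 8% and not both replicates reaching 8%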;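 further: cells transiently co-express mutant CFTR-F508del with the halide-sensitive YFP; corrector assay measuring rescue of mutant channel to the surface after 24 h compound exposure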
ERAP1 HTS inh: human ERAP1 aminopeptidase inhibitors, primary screen, biochemical, single point, plate reader; Endoplasmic reticulum aminopeptidase 1 (Homo sapiens), Q9NZ08; recombinant ERAP1, Leu-AMC fluorescence, 60 min; inhibition, % at 10.7 µM; 340,000 compounds, 0.15% hits; AID 652197, 2013;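 active means mean replicate inhibition of at least 30%, or all replicates individually reaching that 30% level; inactive means mean below 30% and not every replicate reaching it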;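 further: 0% = neutral control wells and 100% = L-leucinethiol positive control wells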
E-selectin induc: E-selectin induction in HUVECs, primary screen, imaging, HUVEC, immunofluorescence imaging, single point. AID 686992, 2013. activation, % at 7.58 µM. normalized: neutral wells 0, TNF-alpha wells 100. 260,000 compounds, 0.37% hits;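 active means mean E-selectin-positive cell signal at least 10% of the positive control, reached in at least 60% of replicates, without over 20% cell loss; inconclusive means no rule given, readout overlaps actives, possibly toxicity-flagged; inactive means the rest, including those meeting only one limit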
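Assay system: HUVEC primary endothelial cells. Input: 3,000 HUVEC seeded per well. Doses: one compound dose added by pin transfer. Read-out basis: % PE-positive cells. Benchmarks: TNF-alpha high, DMSO low. Detection: immunofluorescence imaging. Buffer or medium: EGM-2, gelatin.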
DENV2 CPE rescue: inhibitors of DENV2 cytopathic effect, primary screen, cell-based, plate reader, single concentration; DENV2-infected cells, cytopathic effect rescue; CPE inhibition, % at 9.99 µM; 350,000 compounds, 1.7% hits; in the data active means CPE inhibition above about 20%, passing the limit was not always enough; inconclusive means no clear call, values can overlap the other calls; tested in BHK-21 cells;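 further: 0% = median of neutral control wells and 100% = median of positive control wells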
The depositor's hits bear a star.

For N#Cc1ccc(-c2cccs2)nc1SCc1cccnc1 the results were FGF22 binding 0, CFTR F508del cor 9.0* and DENV2 CPE rescue -5.
NS(=O)(=O)c1ccc(Cl)c(S(N)(=O)=O)c1 was read as FGF22 binding 0, CFTR F508del cor 10*, ERAP1 HTS inh 2, E-selectin induc -1 and DENV2 CPE rescue 11.
Screening O=C(NNc1cccc(Cl)n1)Nc1ccc(F)cc1 returned FGF22 binding 44*, CFTR F508del cor -1, ERAP1 HTS inh 0, E-selectin induc 0 and DENV2 CPE rescue 10.
For CN(C[C@H](Cc1ccccc1)N(C[C@@H](CC1CCCCC1)N(CCc1ccccc1)N=O)N=O)N=O the results were FGF22 binding 0, CFTR F508del cor 5, ERAP1 HTS inh 1, E-selectin induc 0 and DENV2 CPE rescue 57*.
For CS(=O)(=O)N1CCN=C1SCc1ccc(Br)cc1 the results were FGF22 binding 0, CFTR F508del cor 0, ERAP1 HTS inh -4, E-selectin induc -1 and DENV2 CPE rescue 0.
`CO[C@@H]1CN(C)C(=O)c2ccc(NC(=O)Nc3cc(F)ccc3F)cc2OC[C@H](C)N(C(=O)c2ccccn2)C[C@H]1C` gave FGF22 binding 0, CFTR F508del cor 2, ERAP1 HTS inh -1, E-selectin induc 0 and DENV2 CPE rescue 26*.
CCc1ccccc1NC(=O)[C@@H]1CCC(=O)N1C1OC(=O)c2ccccc21 (stereo partly drawn) was read as FGF22 binding 0, CFTR F508del cor 0, ERAP1 HTS inh 0 and DENV2 CPE rescue -6.
Screening Cc1noc(C)c1NC(=O)Nc1ccc2c(c1)C(=O)N([C@@H](C)CO)C[C@@H](C)[C@@H](CN(C)C)OCCCC[C@@H](C)O2 returned FGF22 binding 0, CFTR F508del cor -2, ERAP1 HTS inh 2, E-selectin induc 0 and DENV2 CPE rescue 84*.
Screening COc1ccc(-c2ccc3c(c2)[C@@H]2[C@@H](CCN2C(=O)c2ccc4c(c2)OCO4)[C@H](CO)N3C)cc1 returned FGF22 binding -1, CFTR F508del cor -1, ERAP1 HTS inh 2, E-selectin induc 1 and DENV2 CPE rescue -5.
`COc1ccc(Cl)cc1Nc1nc(-c2sc(NC(=O)C(C)(C)C)nc2C)cs1` gave FGF22 binding 0, CFTR F508del cor 8.7*, ERAP1 HTS inh -1 and E-selectin induc 0.
CCCNC(=O)[C@H]1[C@H](CO)[C@H]2Cn3c(ccc(C4=CCCC4)c3=O)[C@H]2N1C(=O)C1CC1 was read as FGF22 binding 0, CFTR F508del cor 0, ERAP1 HTS inh 1, E-selectin induc 0 and DENV2 CPE rescue -2.
For O=C(CCS(=O)(=O)c1ccccc1)Nc1cccc(-c2nc3ccccc3s2)c1 the results were FGF22 binding 1, CFTR F508del cor -9, ERAP1 HTS inh 0, E-selectin induc 0 and DENV2 CPE rescue -3.
CC(=O)N(c1cc(C)ccc1C)c1ccccc1[N+](=O)[O-] was read as FGF22 binding 43*, CFTR F508del cor 3, ERAP1 HTS inh -1, E-selectin induc 0 and DENV2 CPE rescue 9.
`C[C@H](O)C#Cc1ccc2c(c1)O[C@H](CN(C)C(=O)CC1CC1)[C@H](C)CN([C@H](C)CO)S2(=O)=O` gave FGF22 binding 0, CFTR F508del cor -1, ERAP1 HTS inh 3, E-selectin induc 0 and DENV2 CPE rescue 1.
`COc1ccc(S(=O)(=O)N(C)C[C@H]2OCCCC[C@@H](C)Oc3ccc(NC(=O)Nc4cccc5ccccc45)cc3C(=O)N([C@H](C)CO)C[C@@H]2C)cc1` gave FGF22 binding 1, CFTR F508del cor -1, ERAP1 HTS inh -6, E-selectin induc 0 and DENV2 CPE rescue 2.
`CCCNC(=O)Nc1ccc2c(c1)C(=O)N(C)C[C@@H](OC)[C@H](C)CN(CC1CCCC1)[C@@H](C)CO2` gave CFTR F508del cor -1 and E-selectin induc 0.
`COc1ccc(OC2C(=O)N(c3ccc(C)c(C)c3)C2c2ccc(OC)c(OC)c2)cc1` (stereo not drawn) gave FGF22 binding 44*, CFTR F508del cor 2, ERAP1 HTS inh -3 and DENV2 CPE rescue 4.
`Cc1ccc(S(=O)(=O)N(C)C[C@H]2OCCCC[C@@H](C)Oc3ccc(NS(=O)(=O)c4ccc(Cl)cc4)cc3C(=O)N([C@@H](C)CO)C[C@H]2C)cc1` gave FGF22 binding 0, CFTR F508del cor -1, ERAP1 HTS inh -1, E-selectin induc 0 and DENV2 CPE rescue -6.
For COc1cc(OC)c2c(-c3cccc(-c4sccc4C(C)=O)c3)cc(=O)oc2c1 the results were FGF22 binding 0, CFTR F508del cor 9.7*, E-selectin induc -8 and DENV2 CPE rescue -2.
For CS(=O)(=O)Nc1ccc2c(c1)[C@@H]1C[C@@H](CC(=O)NCCN3CCCCC3)O[C@H](CO)[C@@H]1O2 the results were FGF22 binding 0, CFTR F508del cor -4, ERAP1 HTS inh 0, E-selectin induc 0 and DENV2 CPE rescue 0.
Screening O=C(Nc1cccnc1)c1ccc(-c2ccc(Cl)cc2)o1 returned FGF22 binding 0, CFTR F508del cor 0, ERAP1 HTS inh -1, E-selectin induc -1 and DENV2 CPE rescue -6.
For O=C(Nc1cccc(Cl)c1)N[C@H]1CC[C@@H](CCNC(=O)C2CCCC2)O[C@@H]1CO the results were FGF22 binding 0, CFTR F508del cor -3, ERAP1 HTS inh 3, E-selectin induc 0 and DENV2 CPE rescue -5.
CN1C(=O)c2cc(NC(=O)c3ccccc3F)ccc2OC[C@H]2O[C@@H](CC(=O)NCc3ccc4c(c3)OCO4)CC[C@H]21 was read as FGF22 binding 1, CFTR F508del cor 2, ERAP1 HTS inh -4, E-selectin induc 0 and DENV2 CPE rescue -1.
Screening COc1cccc(C2c3c(oc4ccccc4c3=O)C(=O)N2CCCN2CCOCC2)c1OC (stereo not drawn) returned FGF22 binding 0, CFTR F508del cor -1, E-selectin induc 46* and DENV2 CPE rescue -5.
Screening Cc1ccc(S(=O)(=O)N2c3ccccc3CC2C)cc1 (stereo not drawn) returned CFTR F508del cor -1, ERAP1 HTS inh -3 and DENV2 CPE rescue 6.
Screening C/C=C/c1ccc([C@H]2[C@@H](C#N)N(c3ncc(CC)s3)[C@@H]2CO)cc1 returned FGF22 binding 0, CFTR F508del cor 0, ERAP1 HTS inh 1 and DENV2 CPE rescue -25.
`Cc1ccc(S(=O)(=O)N(C)C[C@@H]2Oc3ccc(N(C)C)cc3C(=O)N([C@H](C)CO)C[C@H]2C)cc1` gave FGF22 binding 0, CFTR F508del cor 0, ERAP1 HTS inh -1, E-selectin induc 36* and DENV2 CPE rescue -1.
`COc1ccc(CN2C[C@H](C)[C@H](OC)CN(C)C(=O)c3cc(NC(=O)C4CC4)ccc3OC[C@@H]2C)cc1` gave CFTR F508del cor 0 and E-selectin induc 0.

From PubChem BioAssay
